Measured values as given in article PMC12824664 (Blood, 2025).

How the values were obtained:
[1] = test system: relapsed/refractory chronic lymphocytic leukemia; experiment: Phase 1/2 BRUIN trial, pirtobrutinib monotherapy, response per iwCLL 2018; format: in vivo, human
How it was run: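 Relapsed/refractory CLL patients pretreated with covalent BTK inhibitors received test compound monotherapy in a multicenter phase 1/2 trial. Response followed iwCLL 2018 criteria, with data cutoff 5 May 2023. ORR was the proportion with best response of partial response with lymphocytosis or better, with 2-sided 95% CI from the exact binomial. PBMCs at baseline and progression underwent targeted NGS; a more sensitive assay had 0.5% VAF LoD.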

[2] = test system: BTK mutants with kinase activity (Y545N, V416L, T474I, C481S+T474I) in Ramos BTK KO cells; format: cell-based; details: variants with kinase activity vs wild type
[3] = target: wild type BTK (Homo sapiens, UniProt Q06187); experiment: biochemical; format: binding; details: read-out: residence time t1/2
Sequence of wild type BTK (Q06187 whole entry): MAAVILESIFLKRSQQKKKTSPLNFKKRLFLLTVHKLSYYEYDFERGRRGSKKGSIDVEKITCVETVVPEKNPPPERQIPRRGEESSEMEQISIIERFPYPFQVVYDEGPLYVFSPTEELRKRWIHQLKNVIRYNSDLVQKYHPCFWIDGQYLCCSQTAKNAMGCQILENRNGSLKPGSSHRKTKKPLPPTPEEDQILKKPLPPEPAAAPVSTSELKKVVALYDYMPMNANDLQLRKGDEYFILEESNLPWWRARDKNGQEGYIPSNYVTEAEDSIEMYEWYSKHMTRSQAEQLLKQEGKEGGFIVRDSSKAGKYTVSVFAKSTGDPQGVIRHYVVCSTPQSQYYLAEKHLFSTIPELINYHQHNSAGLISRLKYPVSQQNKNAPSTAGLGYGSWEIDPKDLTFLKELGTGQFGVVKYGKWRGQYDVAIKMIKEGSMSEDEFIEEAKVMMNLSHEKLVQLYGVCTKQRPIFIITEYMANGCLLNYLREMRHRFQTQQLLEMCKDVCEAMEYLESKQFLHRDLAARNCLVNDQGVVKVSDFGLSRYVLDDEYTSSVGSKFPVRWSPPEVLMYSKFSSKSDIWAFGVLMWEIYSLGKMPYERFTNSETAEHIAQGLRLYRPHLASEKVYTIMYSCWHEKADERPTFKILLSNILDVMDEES

Q: What does the source list for `COc1ccc(F)cc1C(=O)NCc1ccc(-c2nn([C@@H](C)C(F)(F)F)c(N)c2C(N)=O)cc1` [Pirtobrutinib]?
A: BOR ([1]; 3 patients with detectable BTK L528W at baseline): partial response, stable disease, and PD; BOR ([1]; 6 patients with detectable BTK T474x at baseline): PR (4), SD (1), and PD (1; Median PFS (95%CI) ([1]; Patients with PD and longitudinal samples n=88): 10.3 months; patients who experienced PD on pirtobrutinib ([1]; overall population, median follow-up of 29 months, 139 patients): 57%; median PFS ([1]; patients with baseline BTK T474x (standard and high sensitivity), 95% CI, 7.4-22.3): 9.2 months; sensitivity to inhibition in cellular BTK phosphorylation assays [2]: less sensitive; residence time [3]: 336 min
